Measurements: ChEMBL document CHEMBL2169804, “Novel histone deacetylase 8 ligands without a zinc chelating group: exploring an 'upside-down' binding pose” (Bioorg Med Chem Lett, 2012)
Activity calls are given as the source filed them. The rule behind the calls is not given here.

What was measured:
[1] = target: T1, Protein deacetylase HDAC6 (Homo sapiens) (UniProt Q9UBN7); assay: Inhibition of cytoplasmic HDAC6 in human SH-SY5Y cells assessed as alpha-tubulin acetylation at 1 uM after 24 hrs by Western blot analysis; assay type: cell-based
T1 sequence (whole entry): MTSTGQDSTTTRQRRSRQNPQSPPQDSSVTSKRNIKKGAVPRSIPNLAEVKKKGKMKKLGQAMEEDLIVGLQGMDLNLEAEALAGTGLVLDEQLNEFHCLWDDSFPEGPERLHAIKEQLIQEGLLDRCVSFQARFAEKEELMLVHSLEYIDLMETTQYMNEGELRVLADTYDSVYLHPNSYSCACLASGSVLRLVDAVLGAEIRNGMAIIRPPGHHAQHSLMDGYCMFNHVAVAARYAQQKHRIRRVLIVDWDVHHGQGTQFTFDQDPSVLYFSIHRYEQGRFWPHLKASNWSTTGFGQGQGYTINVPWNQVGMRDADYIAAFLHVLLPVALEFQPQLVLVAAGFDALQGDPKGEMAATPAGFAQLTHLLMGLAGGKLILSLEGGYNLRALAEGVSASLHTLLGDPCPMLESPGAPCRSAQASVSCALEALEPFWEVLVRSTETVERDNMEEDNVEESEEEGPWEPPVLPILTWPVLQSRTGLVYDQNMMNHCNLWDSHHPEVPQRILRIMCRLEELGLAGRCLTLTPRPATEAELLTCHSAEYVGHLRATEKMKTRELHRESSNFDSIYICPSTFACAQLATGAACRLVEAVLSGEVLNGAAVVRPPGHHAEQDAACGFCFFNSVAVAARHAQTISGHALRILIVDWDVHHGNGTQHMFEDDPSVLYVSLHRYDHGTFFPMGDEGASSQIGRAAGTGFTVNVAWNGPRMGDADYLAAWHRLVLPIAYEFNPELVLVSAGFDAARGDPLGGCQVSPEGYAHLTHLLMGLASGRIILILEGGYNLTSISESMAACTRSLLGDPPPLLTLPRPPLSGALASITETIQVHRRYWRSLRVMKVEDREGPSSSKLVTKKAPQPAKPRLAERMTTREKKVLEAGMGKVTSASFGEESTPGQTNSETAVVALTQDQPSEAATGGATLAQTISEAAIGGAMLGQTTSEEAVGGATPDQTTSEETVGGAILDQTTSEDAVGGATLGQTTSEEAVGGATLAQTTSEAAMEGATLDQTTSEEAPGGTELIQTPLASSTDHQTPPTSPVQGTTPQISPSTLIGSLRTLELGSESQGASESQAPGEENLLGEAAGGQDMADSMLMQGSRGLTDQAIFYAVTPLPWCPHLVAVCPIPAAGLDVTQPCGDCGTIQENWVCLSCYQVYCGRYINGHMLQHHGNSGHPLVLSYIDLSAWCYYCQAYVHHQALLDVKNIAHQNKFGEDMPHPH
Procedure, shortened: (§1)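 SH-SY5Y cells were grown to 80% confluence in 1:1 DMEM:OPTI-MEM with 10% FBS. They were treated with vehicle or compound for 24 h at 37 °C, 5% CO2, then lysed in RIPA buffer with protease and phosphatase inhibitors. Lysate containing 20 µg protein was run by SDS-PAGE and blotted with anti-acetyl α-tubulin or anti-acetyl histone H4 (1:1000) overnight at 4 °C, with anti-GAPDH as reference. Detection was by chemiluminescence on a CCD camera.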

[2] = target: T2, Histone deacetylase 8 (Homo sapiens) (UniProt Q9BY41); assay: Binding affinity to human recombinant HDAC8 expressed in Escherichia coli assessed as enzyme biotinylation level at 5 uM preincubated for 3 hrs followed by denaturation measured after 60 mins by Western blot-based photoaffinity labelling method in presence of 250 uM SAHA
T2 sequence (whole entry): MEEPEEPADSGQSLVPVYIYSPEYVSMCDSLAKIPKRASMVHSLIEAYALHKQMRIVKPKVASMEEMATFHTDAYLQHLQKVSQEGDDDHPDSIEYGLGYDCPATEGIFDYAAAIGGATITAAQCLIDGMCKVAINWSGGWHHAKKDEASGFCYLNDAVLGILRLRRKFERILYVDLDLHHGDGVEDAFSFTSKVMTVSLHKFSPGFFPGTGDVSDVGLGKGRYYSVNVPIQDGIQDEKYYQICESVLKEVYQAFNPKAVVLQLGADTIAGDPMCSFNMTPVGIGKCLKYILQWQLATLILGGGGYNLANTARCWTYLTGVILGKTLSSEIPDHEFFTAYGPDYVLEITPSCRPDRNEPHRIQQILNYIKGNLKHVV
Procedure, shortened: (§2)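 Probe, or probe plus competitor, preincubated 3 h at room temperature, then irradiated at 254 nm for 3 × 1 min with 1 min rests. For denaturing runs, SDS was added to 2% w/v final and held 30 min at 37 °C.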

[3] = target: T2, Histone deacetylase 8 (Homo sapiens); assay: Binding affinity to human recombinant HDAC8 expressed in Escherichia coli assessed as enzyme biotinylation level at 5 uM preincubated for 3 hrs followed by denaturation measured after 60 mins by Western blot-based photoaffinity labelling method in presence of 250 uM 7-[4-(3,5-Dimethyl-benzyloxy)phenylcarbamoyl]heptanoic acid methyl ester; procedure, shortened: as §2
[4] = target: T2, Histone deacetylase 8 (Homo sapiens); assay: Binding affinity to human recombinant HDAC8 expressed in Escherichia coli assessed as increase in enzyme biotinylation level preincubated for 3 hrs followed by denaturation measured after 60 mins by Western blot-based photoaffinity labelling method; procedure, shortened: as §2
[5] = target: T2, Histone deacetylase 8 (Homo sapiens); assay: Binding affinity to human recombinant HDAC8 expressed in Escherichia coli assessed as enzyme biotinylation level at 5 uM preincubated for 3 hrs followed by denaturation measured after 60 mins by Western blot-based photoaffinity labelling method in presence of 250 uM PCI34051; procedure, shortened: as §2
[6] = target: T2, Histone deacetylase 8 (Homo sapiens); assay: Binding affinity to human recombinant HDAC8 expressed in Escherichia coli assessed as enzyme biotinylation level at 5 uM preincubated for 3 hrs followed by denaturation measured after 60 mins by Western blot-based photoaffinity labelling method in presence of 250 uM TSA; procedure, shortened: as §2
[7] = target: T2, Histone deacetylase 8 (Homo sapiens); assay: Binding affinity to human recombinant HDAC8 expressed in Escherichia coli assessed as increase in enzyme biotinylation level at 5 uM preincubated for 3 hrs followed by denaturation measured after 60 mins by Western blot-based photoaffinity labelling method in presence of 5 uM SAHA; procedure, shortened: as §2
[8] = target: T2, Histone deacetylase 8 (Homo sapiens); assay: Binding affinity to human recombinant HDAC8 expressed in Escherichia coli assessed as increase in enzyme biotinylation level at […] under non denaturating condition after 3 hrs by Western blot-based photoaffinity labelling method
Histone deacetylase 8 = target: T3, Histone deacetylase 8 (Homo sapiens, UniProt Q9BY41); assay: Inhibition of human recombinant HDAC8 using fluor de Lys as substrate preincubated for 5 mins followed by substrate addition measured after 25 mins by microplate reader analysis
T3 sequence (Q9BY41 whole entry): T2 sequence (whole entry)

[9] = target: T2, Histone deacetylase 8 (Homo sapiens); assay: Binding affinity to human recombinant HDAC8 expressed in Escherichia coli assessed as increase in enzyme biotinylation level at […] preincubated for 3 hrs followed by denaturation measured after 60 mins by Western blot-based photoaffinity labelling method
Histone deacetylase 3 [10] = target: T4, Histone deacetylase 3 (Homo sapiens, UniProt O15379); assay: Inhibition of human recombinant HDAC3 using Boc-Lys(Ac)-AMC as substrate preincubated for 5 mins followed by substrate addition measured after 30 mins by microplate reader analysis
Histone deacetylase 1 [11] = target: T5, Histone deacetylase 1 (Homo sapiens, UniProt Q13547); assay: Inhibition of human recombinant HDAC1 using Boc-Lys(Ac)-AMC as substrate preincubated for 5 mins followed by substrate addition measured after 30 mins by microplate reader analysis
Histone deacetylase 3 [12] = target: T4, Histone deacetylase 3; assay: Inhibition of human recombinant HDAC3 using Boc-Lys(Ac)-AMC as substrate at 66 uM preincubated for 5 mins followed by substrate addition measured after 30 mins by microplate reader analysis
Histone deacetylase 2 [13] = target: T6, Histone deacetylase 2 (Homo sapiens, UniProt Q92769); assay: Inhibition of human recombinant HDAC2 using Boc-Lys(Ac)-AMC as substrate preincubated for 5 mins followed by substrate addition measured after 30 mins by microplate reader analysis
[14] = target: T2, Histone deacetylase 8 (Homo sapiens); assay: Inhibition of human recombinant HDAC8 using fluor de Lys as substrate assessed as residual activity at 66 uM preincubated for 5 mins followed by substrate addition measured after 25 mins by microplate reader analysis
Histone deacetylase 1 [15] = target: T5, Histone deacetylase 1; assay: Inhibition of nuclear HDAC1 in human SH-SY5Y cells assessed as increase in histone H4 acetylation after 24 hrs by Western blot analysis; assay type: cell-based; procedure, shortened: as §1
[16] = target: T2, Histone deacetylase 8 (Homo sapiens); assay: Inhibition of nuclear HDAC8 in human SH-SY5Y cells assessed as increase in histone H4 acetylation after 24 hrs by Western blot analysis; assay type: cell-based; procedure, shortened: as §1
Histone deacetylase 2 [17] = target: T6, Histone deacetylase 2; assay: Inhibition of nuclear HDAC2 in human SH-SY5Y cells assessed as increase in histone H4 acetylation after 24 hrs by Western blot analysis; assay type: cell-based; procedure, shortened: as §1
Histone deacetylase 3 [18] = target: T4, Histone deacetylase 3; assay: Inhibition of nuclear HDAC3 in human SH-SY5Y cells assessed as increase in histone H4 acetylation after 24 hrs by Western blot analysis; assay type: cell-based; procedure, shortened: as §1
[19] = target: T1, Protein deacetylase HDAC6 (Homo sapiens); assay: Inhibition of cytoplasmic HDAC6 in human SH-SY5Y cells assessed as alpha-tubulin acetylation at 31.25 to 125 uM after 24 hrs by Western blot analysis; assay type: cell-based; procedure, shortened: as §1
[20] = target: T2, Histone deacetylase 8 (Homo sapiens); assay: Binding affinity to human recombinant HDAC8 expressed in Escherichia coli assessed as enzyme biotinylation level at 1.5 uM under non denaturating condition after 3 hrs by Western blot-based photoaffinity labelling method in presence of 37.5 and 75 uM PCI34051; procedure, shortened: as §2
[21] = target: T2, Histone deacetylase 8 (Homo sapiens); assay: Binding affinity to human recombinant HDAC8 expressed in Escherichia coli assessed as enzyme biotinylation level at 1.5 uM under non denaturating condition after 3 hrs by Western blot-based photoaffinity labelling method in presence of 37.5 and 75 uM SAHA; procedure, shortened: as §2
[22] = target: T2, Histone deacetylase 8 (Homo sapiens); assay: Binding affinity to human recombinant HDAC8 expressed in Escherichia coli assessed as enzyme biotinylation level at 1.5 uM under non denaturating condition after 3 hrs by Western blot-based photoaffinity labelling method in presence of 7-[4-(3,5-Dimethyl-benzyloxy)phenylcarbamoyl]heptanoic acid methyl ester; procedure, shortened: as §2
[23] = target: T2, Histone deacetylase 8 (Homo sapiens); assay: Binding affinity to human recombinant HDAC8 expressed in Escherichia coli assessed as enzyme biotinylation level at 1.5 uM under non denaturating condition after 3 hrs by Western blot-based photoaffinity labelling method in presence of 37.5 and 75 uM TSA; procedure, shortened: as §2
[24] = target: T2, Histone deacetylase 8 (Homo sapiens); assay: Binding affinity to human recombinant HDAC8 expressed in Escherichia coli assessed as enzyme biotinylation level at […] preincubated for 3 hrs followed by denaturation measured after 60 mins by Western blot-based photoaffinity labelling method in presence of 0.25 and […] SAHA

T4 sequence (O15379 whole entry): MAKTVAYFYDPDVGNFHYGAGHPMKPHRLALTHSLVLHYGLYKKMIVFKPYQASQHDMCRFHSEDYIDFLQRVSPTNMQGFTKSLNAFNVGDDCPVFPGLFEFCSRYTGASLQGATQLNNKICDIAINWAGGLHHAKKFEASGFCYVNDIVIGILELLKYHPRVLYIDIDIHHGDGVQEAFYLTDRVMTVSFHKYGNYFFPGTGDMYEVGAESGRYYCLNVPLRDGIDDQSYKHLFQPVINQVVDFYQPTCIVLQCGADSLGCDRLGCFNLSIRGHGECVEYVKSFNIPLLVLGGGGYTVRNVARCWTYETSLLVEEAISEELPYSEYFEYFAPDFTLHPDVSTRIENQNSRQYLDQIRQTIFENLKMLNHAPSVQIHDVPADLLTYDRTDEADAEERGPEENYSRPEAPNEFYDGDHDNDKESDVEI
T6 sequence (Q92769 whole entry): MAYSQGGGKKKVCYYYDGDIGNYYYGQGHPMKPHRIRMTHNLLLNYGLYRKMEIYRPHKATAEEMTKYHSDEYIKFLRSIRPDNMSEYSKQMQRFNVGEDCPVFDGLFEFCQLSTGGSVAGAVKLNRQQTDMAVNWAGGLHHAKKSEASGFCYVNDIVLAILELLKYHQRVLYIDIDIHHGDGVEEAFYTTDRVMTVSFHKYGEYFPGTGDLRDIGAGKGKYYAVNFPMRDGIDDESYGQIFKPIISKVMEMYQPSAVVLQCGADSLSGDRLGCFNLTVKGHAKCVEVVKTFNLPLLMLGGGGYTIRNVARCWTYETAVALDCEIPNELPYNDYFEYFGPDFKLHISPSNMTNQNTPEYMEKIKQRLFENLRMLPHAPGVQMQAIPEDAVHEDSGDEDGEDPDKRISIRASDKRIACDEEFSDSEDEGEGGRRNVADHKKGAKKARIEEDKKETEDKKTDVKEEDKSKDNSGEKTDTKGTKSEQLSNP
T5 sequence (Q13547 whole entry): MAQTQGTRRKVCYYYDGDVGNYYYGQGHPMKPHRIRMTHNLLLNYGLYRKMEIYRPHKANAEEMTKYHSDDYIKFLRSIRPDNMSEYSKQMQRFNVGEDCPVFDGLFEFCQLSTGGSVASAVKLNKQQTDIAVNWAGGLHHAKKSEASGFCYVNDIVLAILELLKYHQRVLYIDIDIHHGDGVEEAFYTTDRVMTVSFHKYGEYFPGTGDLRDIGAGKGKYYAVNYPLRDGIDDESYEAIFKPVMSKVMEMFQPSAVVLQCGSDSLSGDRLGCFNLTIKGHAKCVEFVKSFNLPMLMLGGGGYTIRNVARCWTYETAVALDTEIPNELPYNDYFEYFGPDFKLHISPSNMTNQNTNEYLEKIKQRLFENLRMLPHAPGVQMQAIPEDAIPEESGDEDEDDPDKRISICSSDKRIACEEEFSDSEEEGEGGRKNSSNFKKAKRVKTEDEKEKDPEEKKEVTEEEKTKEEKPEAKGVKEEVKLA

SMILES: O=C(NO)c1ccc(Cn2c3ccccc3c3ccccc32)cc1
- inhibition [1]: Active

SMILES: COC(=O)CCCCCCC(=O)Nc1ccc(OCc2cc(CN=[N+]=[N-])cc(N=[N+]=[N-])c2)cc1
- Activity [2]: inactive
- Activity [3]: inactive
- Activity [4]: Dose-dependent effect
- Activity [5]: inactive
- Activity [6]: inactive
- Activity [7]: Active
- Activity [8]: Active
- IC50 (Histone deacetylase 8; read-out: IC50): 37.4 µM
- Activity [9]: Active

SMILES: [N-]=[N+]=NCc1cc(N=[N+]=[N-])cc(C(=O)Nc2ccc(-c3cc(C(=O)NCCCCCCC(=O)NO)no3)cc2)c1
- Ki (Histone deacetylase 3 [10]): 0.023 µM

SMILES: COc1cc(COc2ccc(NC(=O)CCCCCCC(=O)OCCN=[N+]=[N-])cc2)cc(N=[N+]=[N-])c1
- IC50 (Histone deacetylase 1 [11]): 111 µM
- Activity [4]: Dose-dependent effect
- inhibition (Histone deacetylase 3 [12]): inactive
- IC50 (Histone deacetylase 2 [13]): 72 µM
- IC50 (Histone deacetylase 8; read-out: IC50): 67.5 µM

SMILES: [N-]=[N+]=NCc1cc(Cn2cc(NC(=O)CCCCCCC(=O)NO)cn2)cc(N=[N+]=[N-])c1
- Ki (Histone deacetylase 3 [10]): 0.064 µM

SMILES: COC(=O)CCCCCCC(=O)Nc1ccc(OCc2cc(C)cc(C)c2)cc1
- IC50 (Histone deacetylase 8; read-out: IC50): 47.8 µM

SMILES: COC(=O)CCCCCCC(=O)Nc1ccc(OCc2ccccc2)cc1
- Activity [14]: > 50%
- IC50 (Histone deacetylase 8): Not Active

SMILES: Cc1cc(C)cc(COc2ccc(NC(=O)CCCCCCC(=O)OC(C)(C)C)cc2)c1
- IC50 (Histone deacetylase 8; read-out: IC50): 53.2 µM

SMILES: COC(=O)CCCCCCNC(=O)c1cc(-c2ccc(NC(=O)c3cc(CN=[N+]=[N-])cc(N=[N+]=[N-])c3)cc2)on1
- IC50 (Histone deacetylase 8; read-out: IC50): 47.1 µM

SMILES: CCCCCCCC(=O)Nc1ccc(OCc2cc(C)cc(C)c2)cc1
- IC50 (Histone deacetylase 8): Not Active

SMILES: CC(C)(C)OC(=O)CCCCCCC(=O)Nc1ccc(OCc2cc(CN=[N+]=[N-])cc(N=[N+]=[N-])c2)cc1
- IC50 (Histone deacetylase 8; read-out: IC50): 42.6 µM

SMILES: COc1cc(COc2ccc(NC(=O)CCCCCCC(=O)OCc3ccc(CN=[N+]=[N-])cc3)cc2)cc(N=[N+]=[N-])c1
- IC50 (Histone deacetylase 1 [11]): 86 µM
- Activity [3]: inactive
- inhibition (Histone deacetylase 1 [15]): Dose-dependent effect
- inhibition [16]: Dose-dependent effect
- inhibition (Histone deacetylase 2 [17]): Dose-dependent effect
- inhibition (Histone deacetylase 3 [12]): inactive
- inhibition (Histone deacetylase 3 [18]): Dose-dependent effect
- inhibition [19]: inactive
- IC50 (Histone deacetylase 2 [13]): 79 µM
- Activity [20]: inactive
- Activity [21]: inactive
- IC50 (Histone deacetylase 8; read-out: IC50): 28 µM
- Activity [22]: inactive
- Activity [23]: inactive

SMILES: COC(=O)CCCCCCC(=O)Nc1cnn(Cc2cc(CN=[N+]=[N-])cc(N=[N+]=[N-])c2)c1
- IC50 (Histone deacetylase 8; read-out: IC50): 36 µM

SMILES: [N-]=[N+]=NCc1cc(COc2ccc(NC(=O)CCCCCCC(=O)NO)cc2)cc(N=[N+]=[N-])c1
- Activity [4]: Dose-dependent effect
- Ki (Histone deacetylase 3 [10]): 0.74 µM
- Activity [24]: inactive
